The source of these data is ChEMBL document CHEMBL5137129, “Anti-HIV Macrocyclic Daphnane Orthoesters with an Unusual Macrocyclic Ring from Edgeworthia chrysantha” (J Nat Prod, 2022).

One data set concerns MT4. Briefly: Cytotoxicity against human MT4 cells assessed as inhibition of cell growth by measuring ATP by CellTiter-Glo luminescent cell viability assay. It counts as toxicity, cell-based. An outline of the steps: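 MT4 cells were cultured in parallel with the anti-HIV-1 cultures (NL4-3, MOI 0.001, 4 days, medium with compound refreshed at 48 h). Viability was read as ATP of metabolically active cells by CellTiter-Glo luminescence. Dose-response curves came from three independent experiments.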

Data set [1] has as its system Human immunodeficiency virus 1. Nature of the data set: Anti-HIV activity against Human immunodeficiency virus 1 […] infected in human MT4 cells assessed as inhibition of viral infection measured after 4 days by serial dilution based p24 ELISA analysis. It counts as functional, organism-based. Particulars: Human immunodeficiency virus 1, MT4, 96 h. An outline of the steps:
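HIV-1 NL4-3 at MOI 0.001 infected MT4 cells with compounds present at various concentrations (4-fold serial dilutions across the inhibitory phase). Fresh compound-containing medium was added 48 h post-infection. Replication was read by p24 ELISA at 4 days post-infection. Dose-response curves came from three independent experiments.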

For the compound `C=C(C)[C@]12C[C@@H](COC(=O)c3ccccc3)[C@@]34OC5(O[C@@H]1[C@@H]3[C@@H]1O[C@]1(CO)[C@@H](O)[C@@]1(O)[C@H]4[C@H]([C@H](C)[C@@H]1OC(=O)c1ccccc1)[C@H](C)CCCCCC[C@H]5O)O2`, in the data set with MT4, the IC50 was above 32 nM. `C=C(C)[C@@]12OC34CCC/C=C\CCCC[C@H](CCC)[C@@H]5[C@@H]6[C@]7(O[C@]5(C)OC7=O)[C@H](O)[C@@]5(CO)O[C@H]5[C@@H]([C@H]1O3)[C@]6(O4)[C@H](COC(=O)c1ccccc1)[C@H]2OC(C)=O`: the concentration giving a half-maximal response (EC50) in data set [1] was above 32 nM. In the data set with MT4, the IC50 is above 32 nM. For the compound `C=C(C)[C@@]12OC34CCC/C=C\CCCC[C@H](CCC)[C@@H]5[C@@H]6[C@]7(O[C@]5(C)OC7=O)[C@H](O)[C@@]5(CO)O[C@H]5[C@@H]([C@H]1O3)[C@]6(O4)[C@H](C)[C@H]2OC(C)=O`, the EC50 in data set [1] is above 32 nM. Also, in the data set with MT4, the half-inhibitory concentration (IC50) is above 32 nM. Regarding `C=C(C)[C@@]12OC34CCC/C=C\CCCC[C@H](CCC)[C@@H]5[C@@H]6[C@]7(O[C@]5(C)OC7=O)[C@H](O)[C@@]5(CO)O[C@H]5[C@@H]([C@H]1O3)[C@]6(O4)[C@H](COC(=O)C(C)C)[C@H]2OC(C)=O`, the 50% effective concentration (EC50) in data set [1] came out at 29.3 nM. Further, the IC50 in the data set with MT4 is above 32 nM. As for `C=C(C)[C@@]12OC34CCC/C=C\CCCC[C@H](CCC)[C@H]5[C@H](C)C(=O)[C@@]6(O)[C@H](O)[C@@]7(CO)O[C@H]7[C@@H]([C@H]1O3)[C@](O4)([C@H](C)[C@H]2OC(C)=O)[C@H]56`, the EC50 in data set [1] stood at 8.4 nM. The half-inhibitory concentration (IC50) with MT4 was above 32 nM. For `C=C(C)[C@@]12OC34CCC/C=C\CCCC[C@H](CCC)[C@H]5[C@H](C)C(=O)[C@@]6(O)[C@H](O)[C@@]7(CO)O[C@H]7[C@@H]([C@H]1O3)[C@](O4)([C@H](COC(=O)C(C)C)[C@H]2OC(C)=O)[C@H]56`, in data set [1], the EC50 was 2.9 nM. In addition, in the data set on MT4, the IC50 amounted to 21.3 nM.
